The RNAGym collection of RNA variant scans (doi:10.1126/science.aae0568)
This sample holds only a part of the variants without activity.

B1: tRNA (parent)
chain: GUUCCGUUGGCGUAAUGGUAACGCGUCUCCCUCCUAAGGAGAAGACUGCGGGUUCGAGUCCCGUACGGAACG

Variants of: B1
Assay: yeast fitness relative to wild type (ratio to wild type); higher = fitter; tRNA-Arg(CCU), competitive growth, 37 C, YPD
Summary of the method: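 Variants of the tRNA-Arg(CCU) gene, chemically synthesised with a 3% per-site mutation rate at 69 sites, were placed at the native genomic locus in Saccharomyces cerevisiae. The pooled strains were competed in YPD at 37°C for 24 hours in six parallel replicates. Gene amplicons from the start population and from each end population were read by 100-nucleotide paired-end sequencing. Darwinian fitness relative to wild type came from changes in genotype frequencies; genotypes needed ≥ 100 starting reads, and estimates < 0.5 were set to 0.5.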

Going from A14U C34G A37C G50U C62U to A14U G17C C24A C30G, the yeast fitness rises from ≤ 0.5 to 0.524.

Going from A15C A20G G51A C55G to A15C C49A G67C, the yeast fitness falls from 0.532 to ≤ 0.5.

First: A15C G18A C24A C34U C46G
Second: A14U C46U
The yeast fitness of the first is lower: ≤ 0.5 for the first, 0.664 for the second.

Compared with A14U C46A, A14U C61G is lower in yeast fitness: 0.599 for the first, ≤ 0.5 for the second.

Compared with A15C A36C G48A G67A, A15C A21C C27G C62U is lower in yeast fitness: 0.541 for the first, 0.534 for the second.

First: A14U C30U G58C C60A
Second: A14U G48C
The yeast fitness of the first is lower: ≤ 0.5 for the first, 0.714 for the second.

Going from A14U G18C A70G to A14U G39C C55G C62A, the yeast fitness falls from 0.715 to ≤ 0.5.

A15C C29G G44C A45U U47A and A15C C30A A57G cannot be ordered by yeast fitness: ≤ 0.5 for the first, ≤ 0.5 for the second.

A15C C27U C31A and A15C A20G C33A A36C U47A cannot be ordered by yeast fitness: ≤ 0.5 for the first, ≤ 0.5 for the second.

A15C C27U A42C and A14U C24G U26G cannot be ordered by yeast fitness: ≤ 0.5 for the first, ≤ 0.5 for the second.

A14U U16A C31G U47C G68C and A15C U19C C31G G56C C66U cannot be ordered by yeast fitness: ≤ 0.5 for the first, ≤ 0.5 for the second.

First: A15C U16A
Second: A15C U16C
The yeast fitness of the first is lower: 0.628 for the first, 0.678 for the second.

First: A15C A69G
Second: A14U G18C
The yeast fitness of the first is higher: 0.877 for the first, 0.583 for the second.

A15C C30G U32C C34U C66U A70C and A14U C31U G51A G63C cannot be ordered by yeast fitness: ≤ 0.5 for the first, ≤ 0.5 for the second.

A15C A40C C49G and A15C A36U C55A A65U cannot be ordered by yeast fitness: ≤ 0.5 for the first, ≤ 0.5 for the second.

A14U C24G G41A G44A U53A G63A C66U and A14U G18C C29U A37U cannot be ordered by yeast fitness: ≤ 0.5 for the first, ≤ 0.5 for the second.

A14U C34G C61G A70C and A15C A36G G39C C55U C66U cannot be ordered by yeast fitness: ≤ 0.5 for the first, ≤ 0.5 for the second.

Compared with A14U C29U U32G A57U, A15C G48A A57G is higher in yeast fitness: ≤ 0.5 for the first, 0.536 for the second.

A15C G58A C61G C62G and A14U U47A G56A cannot be ordered by yeast fitness: ≤ 0.5 for the first, ≤ 0.5 for the second.

Going from A14U G23C C55A to A15C C46U A69U, the yeast fitness rises from 0.559 to 0.814.

A14U C34G A43C A70U and A14U C29U A37U C66U cannot be ordered by yeast fitness: ≤ 0.5 for the first, ≤ 0.5 for the second.

A15C C31U G63A and A15C C22U G38A C55G cannot be ordered by yeast fitness: ≤ 0.5 for the first, ≤ 0.5 for the second.

Going from A14U C30A C66U to A14U C24U U64C, the yeast fitness falls from 0.547 to ≤ 0.5.

A15C C31A C34A and A14U U19G C30G cannot be ordered by yeast fitness: ≤ 0.5 for the first, ≤ 0.5 for the second.

First: A15C G38A A45G G52A C61G
Second: A14U U35C A37U
The yeast fitness of the first is higher: 0.539 for the first, ≤ 0.5 for the second.

Compared with A14U C27U C55G G68A, A14U G23C A70C is higher in yeast fitness: ≤ 0.5 for the first, 0.586 for the second.

Going from A14U G17A C22U C33G G67U to A14U U26A C55G A65C, the yeast fitness falls from 0.613 to ≤ 0.5.

Going from A14U G18A C24A C34A to A15C A43C G58A, the yeast fitness falls from 0.53 to ≤ 0.5.

Going from A14U G23A U32C to A14U C49A, the yeast fitness rises from ≤ 0.5 to 0.543.

A15C G52C U64A and A15C C46U U64C A70G cannot be ordered by yeast fitness: ≤ 0.5 for the first, ≤ 0.5 for the second.

Going from A15C A20C A21U C30U A40U to A15C C60A A70U, the yeast fitness rises from ≤ 0.5 to 0.555.

First: A14U U16C A21G C24U C46G C62U
Second: A14U G23U
The yeast fitness of the first is lower: ≤ 0.5 for the first, 0.59 for the second.

Going from A15C C22A A42C C46A A65U to A15C A43C, the yeast fitness rises from ≤ 0.5 to 0.609.

A15C A40G U53C and A15C G25A C27A C33U C34A C61U cannot be ordered by yeast fitness: ≤ 0.5 for the first, ≤ 0.5 for the second.

Compared with A14U G23C C29G G51A G56U, A15C A36G is higher in yeast fitness: ≤ 0.5 for the first, 0.888 for the second.

A15C C31U G48C A65C and A14U G18C A69U cannot be ordered by yeast fitness: ≤ 0.5 for the first, ≤ 0.5 for the second.

A15C G17A G18A A36C C55U and A15C U26C C62U cannot be ordered by yeast fitness: ≤ 0.5 for the first, ≤ 0.5 for the second.

A15C G25C C29U U35C A43U A57C G58A and A14U G17A C31U C61A G68C cannot be ordered by yeast fitness: ≤ 0.5 for the first, ≤ 0.5 for the second.

A15C U16C A36U A65C and A15C U19C A37C G51A G67C cannot be ordered by yeast fitness: ≤ 0.5 for the first, ≤ 0.5 for the second.

A15C C29A G41A A43C and A15C G48C C61A cannot be ordered by yeast fitness: ≤ 0.5 for the first, ≤ 0.5 for the second.

Going from A15C C31G C55A C66U to A15C G68U, the yeast fitness rises from ≤ 0.5 to 0.735.

First: A15C G68C
Second: A15C G17A A36G G38C U59C
The yeast fitness of the first is higher: 0.633 for the first, ≤ 0.5 for the second.

A15C G17A A57G A65G and A14U C34G C61G cannot be ordered by yeast fitness: ≤ 0.5 for the first, ≤ 0.5 for the second.

A14U U19A G23A A43C A57G U64G and A14U C29U C30A A45C cannot be ordered by yeast fitness: ≤ 0.5 for the first, ≤ 0.5 for the second.

A15C U35C A42G G67U and A15C C27G G48A C49G cannot be ordered by yeast fitness: ≤ 0.5 for the first, ≤ 0.5 for the second.

Going from A14U U19C A65U to A15C A42G C49A, the yeast fitness rises from ≤ 0.5 to 0.605.

Compared with A15C U16A C31G C34U A69U, A15C A42G is higher in yeast fitness: ≤ 0.5 for the first, 0.76 for the second.

First: A15C A20G C61U C62U A69G
Second: A14U U59G A65U
The yeast fitness of the first is higher: 0.764 for the first, 0.547 for the second.

Compared with A15C A20C A65U, A15C C49G C55G is higher in yeast fitness: ≤ 0.5 for the first, 0.668 for the second.

Compared with A15C A43U C46A, A15C C22G A43C is lower in yeast fitness: 0.502 for the first, ≤ 0.5 for the second.

A14U G25A C62A G63A A70G and A14U U16G U19A G56A G67A cannot be ordered by yeast fitness: ≤ 0.5 for the first, ≤ 0.5 for the second.

A15C G17A A45C and A14U U26A C33A G63A cannot be ordered by yeast fitness: ≤ 0.5 for the first, ≤ 0.5 for the second.

Going from A14U G18C G39C C49G C61U to A14U G39C, the yeast fitness rises from ≤ 0.5 to 0.507.

First: A14U G17A A45U G58C
Second: A14U U59A G67A
The yeast fitness of the first is lower: ≤ 0.5 for the first, 0.578 for the second.

Going from A15C G39A C46U to A15C G17A U28A, the yeast fitness rises from 0.55 to 0.675.

First: A15C G18A A20U
Second: A15C A43U C49G
The yeast fitness of the first is lower: ≤ 0.5 for the first, 0.515 for the second.

Compared with A14U C29U, A14U C29G is higher in yeast fitness: 0.64 for the first, 0.692 for the second.

Going from A14U U35C C66G to A15C G44C, the yeast fitness rises from ≤ 0.5 to 0.684.

Compared with A14U G67A, A15C A36G C49U G67U is lower in yeast fitness: 0.733 for the first, 0.632 for the second.

A15C A21C C34U A37U and A15C A36U C49U A65C cannot be ordered by yeast fitness: ≤ 0.5 for the first, ≤ 0.5 for the second.

A14U U19A C24G U54A and A15C G17C C31A G44C A70G cannot be ordered by yeast fitness: ≤ 0.5 for the first, ≤ 0.5 for the second.

A15C G17A C29A C30U C62G U64A and A15C A36C G38C G52A cannot be ordered by yeast fitness: ≤ 0.5 for the first, ≤ 0.5 for the second.

Compared with A14U C29G U53C U54G, A15C G67A is higher in yeast fitness: 0.571 for the first, 0.698 for the second.

Going from A15C C46U to A15C C46A, the yeast fitness falls from 0.939 to 0.86.

Compared with A15C G17A C22U G23C G51A A70U, A15C C27U C31A C55U G68A is lower in yeast fitness: 0.596 for the first, ≤ 0.5 for the second.

Compared with A14U G58A C61U, A15C U35A G50C A65C is higher in yeast fitness: 0.509 for the first, 0.603 for the second.

Compared with A15C G17A C22U G23C G51A A69C, A14U U64C is higher in yeast fitness: 0.567 for the first, 0.71 for the second.

A15C G56C U59C and A14U G25A C60G C66G cannot be ordered by yeast fitness: ≤ 0.5 for the first, ≤ 0.5 for the second.

Compared with A14U G25C G39C U54G A65U, A15C U19C A65C is higher in yeast fitness: ≤ 0.5 for the first, 0.628 for the second.

Going from A14U G41A to A15C C55G, the yeast fitness falls from 0.674 to 0.593.

Going from A15C C55U to A14U U35C U53G C66G, the yeast fitness falls from 0.625 to ≤ 0.5.

Going from A15C U16C A37C G50A U53A C61U to A15C C30U C33G, the yeast fitness falls from 0.58 to ≤ 0.5.

A15C G17C C31A G44C and A14U G44A G58C cannot be ordered by yeast fitness: ≤ 0.5 for the first, ≤ 0.5 for the second.

First: A15C A36C G48A
Second: A15C A42G C49A G56C G67U
The yeast fitness of the first is higher: 0.516 for the first, ≤ 0.5 for the second.

Going from A14U C24G G41A G44A U53A A57G C66U to A15C A21U C24U, the yeast fitness falls from 0.529 to ≤ 0.5.

Going from A15C A20G A65U A69G to A15C A37U, the yeast fitness rises from ≤ 0.5 to 0.624.

Going from A15C A57G to A15C C29U A69C, the yeast fitness falls from 0.812 to ≤ 0.5.

First: A15C C49U
Second: A15C C49G
The yeast fitness of the first is higher: 0.896 for the first, 0.652 for the second.

Compared with A15C U16C G17C C49G, A14U U19A is higher in yeast fitness: ≤ 0.5 for the first, 0.709 for the second.

A14U C27G G52A C60U and A15C G17A G38C cannot be ordered by yeast fitness: ≤ 0.5 for the first, ≤ 0.5 for the second.

Compared with A14U C29G A57G U59G C62G C66U, A15C C30A A42C G56A A57U is higher in yeast fitness: ≤ 0.5 for the first, 0.578 for the second.

First: A14U C31U C55U G68A
Second: A15C U19A C30U A37C G41A
The yeast fitness of the first is higher: 0.618 for the first, ≤ 0.5 for the second.

Compared with A14U G17C C24A C30G A57G, A14U G25A A42G C66G is higher in yeast fitness: ≤ 0.5 for the first, 0.767 for the second.

In the case of A15C U16C A37C C60A, the yeast fitness is reported as ≤ 0.5.
